Assay results gathered from unrelated publications.
Target: Interleukin-1 receptor-associated kinase 3 (IRAK3, Homo sapiens, UniProt Q9Y616)
Sequence (Q9Y616 1-596, as in one of the studies): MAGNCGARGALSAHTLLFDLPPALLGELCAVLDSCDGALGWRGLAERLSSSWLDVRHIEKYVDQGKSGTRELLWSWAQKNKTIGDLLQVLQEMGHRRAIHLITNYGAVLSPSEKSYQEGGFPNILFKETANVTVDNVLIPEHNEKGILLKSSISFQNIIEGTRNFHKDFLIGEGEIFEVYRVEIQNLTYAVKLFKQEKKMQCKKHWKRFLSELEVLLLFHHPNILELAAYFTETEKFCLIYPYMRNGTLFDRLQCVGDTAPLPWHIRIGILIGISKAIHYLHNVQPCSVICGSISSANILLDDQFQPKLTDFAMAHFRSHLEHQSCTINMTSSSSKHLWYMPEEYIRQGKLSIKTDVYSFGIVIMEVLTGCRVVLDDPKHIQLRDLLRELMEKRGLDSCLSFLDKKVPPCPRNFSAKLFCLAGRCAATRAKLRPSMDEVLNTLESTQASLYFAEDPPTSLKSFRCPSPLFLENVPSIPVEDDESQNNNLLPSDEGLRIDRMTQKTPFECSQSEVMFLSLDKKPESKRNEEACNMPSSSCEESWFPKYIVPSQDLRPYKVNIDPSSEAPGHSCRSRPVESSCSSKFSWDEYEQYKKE

SMILES | read-out | method | tested at | remaining binding
COc1ncc2cc3ccccc3nc2c1C#N | cell-free assay | competition with immobilised ligand | 5 µM | 94%
C[C@H](NC(=O)c1cnc2n1[C@](C)(Cc1ccc(C#N)cc1)C(=O)N2c1cc(Cl)c(F)c(Cl)c1)C(=O)NC1(c2ccccn2)CC1 | cell-free assay | competition with immobilised ligand | 1 µM | 100%
CC1CCCN1c1nccc(-c2cnn3ncccc23)n1 (centres unmarked) | binding | – | 1 µM | 72%
CCN1CCN(Cc2ccc(C(=O)Nc3ccc(C)c(Oc4ccc5c(c4)CC(=O)N5)c3)cc2C(F)(F)F)CC1 | binding | competition with immobilised ligand | 1 µM | 100%
C[C@@H](c1ccc(-n2cnc3c(N)ncnc32)cc1)N1CCc2nn(C)c(Cc3ccccc3)c2C1=O | binding | competition with immobilised ligand | 0.1 µM | 79%
O=C(NCc1ncc(C(F)(F)F)cc1Cl)c1ccc2c(c1)C1(CCS(=O)(=O)CC1)[C@H](C1CC1)N2S(=O)(=O)c1ccc(F)cc1 | cell-free assay | competition with immobilised ligand | 1 µM | 99%
O=C(c1ccc(Nc2nccc(-c3cc4ccccc4s3)n2)cc1)N1CCC(N2CCCC2)CC1 | binding | competition with immobilised ligand | 1 µM | 14%
F[C@@H]1CCN(c2nccc(-c3cnn4ncccc34)n2)C1 | binding | – | 1 µM | 100%
O=C(c1ccc(Nc2ncc(Cl)c(-c3cc4ccccc4s3)n2)cc1)N1CCC(N2CCCC2)CC1 | binding | competition with immobilised ligand | 1 µM | 6%
O=C1CCc2cc(Nc3cc(OC4CCOCC4)c([N+](=O)[O-])cc3Cl)ccc2N1 | cell-free assay | competition with immobilised ligand | 1 µM | 98%
COc1cnc(Nc2cccc(S(N)(=O)=O)c2)nc1N1CCN(c2ccccc2)C(=O)C1 | binding | competition with immobilised ligand | 1 µM | 100%
CN(CCCC(F)(F)F)c1nccc(-c2cnn3ncccc23)n1 | binding | – | 1 µM | 94%
c1cncc(-c2cccc(Nc3nccc(NC4CCCCC4)n3)c2)c1 | binding | competition with immobilised ligand | 10 µM | 4.5%
CCCCN(CCCC)C(=O)CN1C[C@H](c2cc(OC)c3c(c2)OCO3)[C@@H](C(=O)O)[C@@H]1CC(C)(C)CCC | cell-free assay | competition with immobilised ligand | 1 µM | 100%
O=C(NCCCN1CCOCC1)c1ccc(Nc2nccc(-c3cc4ccccc4s3)n2)cc1 | binding | competition with immobilised ligand | 1 µM | 8.4%
O=C(Nc1c[nH]nc1C(=O)NC1CCNCC1)c1cc(F)cc(F)c1 | binding | competition with immobilised ligand | 1 µM | 100%
N[C@@H]1CCN(c2nccc(-c3cnn4ncccc34)n2)C1 | binding | – | 1 µM | 100%
CCOCCn1cc(C(=O)Nc2ccc(-n3nc(-c4cccnc4)cc3C(F)(F)F)cn2)ccc1=O | cell-free assay | competition with immobilised ligand | 1 µM | 100%
C[C@@H]1CCN(c2nccc(-c3cnn4ncccc34)n2)C1 | binding | – | 1 µM | 52%
Nc1cnc(N2CCc3cc(S(=O)(=O)Nc4c(F)cc(Cl)cc4F)cc(N4CCCC4=O)c32)nc1 | cell-free assay | competition with immobilised ligand | 1 µM | 89%
